From PubChem
MEKK2 WT-MEK5 – raises or lowers MEK5 binding to wildtype human MEKK2 PB1 domain; bead flow cytometry, Alexa488-MEK5 binding to MEKK2 WT; actives lie on both sides; binding response (% of control), % at 10 µM; actives 1.1% (n = 290,000); in the data active = binding response below about 67% or above about 130%
Rce1 inhib – inhibitors of yeast Ras-converting enzyme; actives 0.27% (n = 290,000); yeast membranes, quenched prenylated peptide cleavage fluorescence; AID 2563; Q03530; calls only;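 active = fall in fluorescence gain of 50% or more versus controls, with final raw signal at or below 3038400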;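 also: plate controls were neutral control wells for no effect and wells lacking membranes for full effect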
Target sequence (Q03530 whole entry, looked up): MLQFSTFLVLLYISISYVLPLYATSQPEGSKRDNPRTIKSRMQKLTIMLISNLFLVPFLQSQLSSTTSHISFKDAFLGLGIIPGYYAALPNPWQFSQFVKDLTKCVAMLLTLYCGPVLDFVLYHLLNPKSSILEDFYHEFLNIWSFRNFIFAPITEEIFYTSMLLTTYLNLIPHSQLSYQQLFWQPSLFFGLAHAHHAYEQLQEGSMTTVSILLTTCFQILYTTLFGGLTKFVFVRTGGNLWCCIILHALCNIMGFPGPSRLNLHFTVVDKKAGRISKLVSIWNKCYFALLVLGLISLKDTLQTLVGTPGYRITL
MEKK2 mut-MEK5 – signal of MEK5 binding to mutant human MEKK2 PB1 domain; bead flow cytometry, Alexa488-MEK5 binding to MEKK2 mutant; actives 0.35% (n = 290,000); percent response, % at 10 µM; in the data active = percent response above about 24%, passing the limit was not always enough
T cell modulator – T cell immune modulators affecting CD8 T cell-vesicle binding; 2C CD8+ T cell-vesicle binding, flow cytometry; hits give low values; response (vesicle binding), % at 7 µM; actives 0.068% (n = 330,000);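 active = response, share of CD8 T cells binding vesicles, and their 90th percentile fluorescence all below set limits, cut at about 80% in these data, passing the limit was not always enough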;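 also: values below 100% mean blocked vesicle binding to the CD8+ T cells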
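Assay system: 2C TCR transgenic mouse naive CD8+ T cells, MACS-purified | Read-out: CD8+ gate FL2 mean fluorescence as % of same-row positive control | Signal: High-throughput flow cytometry with anti-B7-1 and anti-CD8 staining | Timing: Binding step 1.5 h, 37 °C, antibody labelling 20 min, ice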
UCH37 inh – human UCH37 deubiquitinating enzyme inhibition; purified proteasome/UCH37, Ub-AMC cleavage fluorescence; inhibition, % (concentration not given with the values); actives 0.33% (n = 330,000); AID 588478;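 active = mean inhibition over replicate wells above about 20%, limit read from the data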;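 also: 0% = compound-free wells with enzyme and 100% = wells lacking proteasome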
Target sequence (Q9Y5K5 whole entry, looked up): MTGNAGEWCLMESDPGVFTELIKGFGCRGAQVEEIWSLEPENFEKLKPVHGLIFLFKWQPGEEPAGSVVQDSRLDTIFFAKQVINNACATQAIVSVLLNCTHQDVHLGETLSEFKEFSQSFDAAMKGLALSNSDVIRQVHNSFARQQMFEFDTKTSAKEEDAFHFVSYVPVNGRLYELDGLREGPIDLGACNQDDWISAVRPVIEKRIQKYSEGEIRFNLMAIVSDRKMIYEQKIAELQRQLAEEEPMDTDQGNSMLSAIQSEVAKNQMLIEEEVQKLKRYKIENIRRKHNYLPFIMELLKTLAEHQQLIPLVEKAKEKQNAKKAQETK
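Assay system: Proteasome-bound UCH37. Buffer or medium: pH 7.4 Tris-HCl (50 mM) with ovalbumin, ATP-MgCl2, DTT. Incubation: 30 min preincubation with enzyme, 25 min cleavage at room temperature. Measured by: fluorescence, ex 355 nm, em 460 nm. Read-out basis: percent inhibition. Control set: wells without proteasome as full block, compound-free enzyme plus substrate as uninhibited.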
MEKK3 PB1 HTS – raises or lowers MEK5 binding to the human MEKK3 PB1 domain. Q99759. bead-based flow cytometry, Alexa488-MEK5 binding to MEKK3; actives lie on both sides; 0 = blocked by unlabeled MEK5, 100 = vehicle. binding response (% of control), % at 10 µM. actives 1.4% (n = 290,000). AID 1529;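 active = binding response more than 3 SD above or below the average of its plate-row segment, actives on both sides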;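 also: Alexa488 bead fluorescence after subtracting the streptavidin-only scavenger bead signal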
MEKK2wt confirm – raises or lowers MEK5 binding to wildtype human MEKK2, retest; actives 2.4% (n = 5,900); binding response (% of control), % at 10 µM; shares compounds with MEKK3 PB1 HTS; bead flow cytometry, Alexa488-MEK5 binding to MEKK2 WT; actives lie on both sides; AID 1892; in the data active = binding response below about 16% or above about 210%; inactive = in between
MEKK2mut-MEK5 – signal of MEK5 binding to mutant human MEKK2, retest. bead flow cytometry, Alexa488-MEK5 binding to MEKK2 mutant. shares compounds with MEKK3 PB1 HTS. actives 2% (n = 5,900). percent response, % at 10 µM; in the data active = percent response mostly above about 71%, no sharp cut-off; inactive = mostly below about 38%;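 also: higher means compound restores mutant binding toward wildtype level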
MEKK3-MEK5 inh – MEKK3-MEK5 PB1 inhibition, single concentration confirmation; actives 1.8% (n = 5,900); AID 1894; bead flow cytometry, Alexa488-MEK5 binding to MEKK3; hits give low values; binding response (% of control), % at 10 µM; shares compounds with MEKK3 PB1 HTS;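 active = binding response below 72% of control, or above a set upper limit, though filed actives all read lower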;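 also: 100% = DMSO only wells and 0% = binding blocked by excess unlabeled MEK5; lower values mean stronger disruption of MEK5 binding to MEKK3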
Active calls of the source: *; i = inactive; / = no result shown; ! = not confirmed by another sample; [ ] = remark or other dose. An excerpt weighted towards active compounds, which were near 2.5% of everything screened.

SMILES | MEKK2 WT-MEK5 | Rce1 inhib | MEKK2 mut-MEK5 | T cell modulator | UCH37 inh | MEKK3 PB1 HTS | MEKK2wt confirm | MEKK2mut-MEK5 | MEKK3-MEK5 inh
COc1ccc(C2CC(Cn3cc(C#N)c(=O)n(C)c3=O)ON2C)cc1 (stereo not drawn) | 94.0 | i | -5.0 | 214.7 | 0.3 | 101.0 | / | / | /
Cc1ccccc1N(CC(=O)NCc1ccc2c(c1)OCO2)C(=O)CCC(=O)Nc1ccccn1 | 86.0 | i | -11.0 | 212.6 | 3.9 | 76.0*[inhibitor] | 100.0 | -6.0 | 101.0
CN(C(=O)Cc1c(C(=O)O)n(C)c2ccccc12)c1ccc(Cl)cc1 | 105.0 | i | 4.0 | 144.9 | 1.7 | 102.0 | / | / | /
c1ccc(CSc2nnc3ccc(-c4ccncc4)nn23)nc1 | 103.0 | i | 2.0 | 312.6 | 1.7 | 115.0 | / | / | /
COc1ccc(NC(=S)NCCCN2CCCC2)cc1 | 97.0 | i | -1.0 | 319.7 | 2.0 | 98.0 | / | / | /
CSc1ccc(CN2CCC(CO)(Cc3ccc(Cl)cc3)CC2)cc1 | 140.0* | i | 19.0 | 81.0 | 7.0 | 105.0 | 137.0 | 21.0 | 106.0
COc1cc(C2CC(=O)Oc3c(C(CCN4CCCC(C)C4)c4ccc(N(C)C)cc4)c(OC)cc(OC)c32)cc(OC)c1OC (stereo not drawn) | 154.0* | i | 5.0 | / | 0.8 | 124.0 | 119.0 | 13.0 | 105.0
Cc1ccccc1CON=Cc1[nH]ncc1Br | / | / | / | / | 4.1 | / | / | / | /
CC(=O)c1ccc(NC(=O)CSc2nnc(Cn3cnc4ccccc43)o2)cc1 | 104.0 | i | -1.0 | 266.6 | 5.6 | 104.0 | / | / | /
Cc1occc1-c1nnc(SCC(=O)N2CCOCC2)o1 | 3.0*[inhibitor] | i | -18.0 | 279.5 | 3.8 | 2.0*[inhibitor] | 102.0 | -1.0 | 102.0
COc1ccccc1C1CCCN1Cc1nc(-c2ccc(C)s2)oc1C (stereo not drawn) | 63.0*[inhibitor] | i | -14.0 | 191.1 | -22.0 | 61.0*[inhibitor] | 107.0 | 6.0 | 101.0
CSc1ccc(NC(=O)NCCCN2CCN(c3ccccc3F)CC2)cc1 | 111.0 | i | 7.0 | 195.2 | 2.3 | 97.0 | / | / | /
Cc1cccc(C)c1OCc1n[nH]c(=S)n1-c1ccccc1 | 78.0 | i | -11.0 | 89.6 | 0.7 | 75.0 | / | / | /
Cc1cc(C)cc(N(C(=O)c2cc3ccccc3oc2=O)C2C=CS(=O)(=O)C2)c1 (stereo not drawn) | 110.0 | i | 0.0 | 157.2 | 2.0 | 141.0* | 106.0 | 2.0 | 101.0
CCN(CC)CCNC(=S)NC(=O)c1cn(-c2ccccc2)nc1-c1ccc(OC)cc1 | 148.0* | i | 28.0 | 29.1 | -0.2 | 107.0 | 138.0 | 21.0 | 109.0
O=C(c1ccoc1)N1CCC2(CC1)Oc1ccc(Cl)cc1C(=O)C21CC(c2cccnc2)=NO1 (stereo not drawn) | 100.0 | i | 3.0 | 560.6 | 2.2 | 103.0 | / | / | /
COc1ccccc1CN1CCCC(CN(CCN(C)C)C(=O)C2CCCC2)C1 (stereo not drawn) | 135.0* | i | 34.0* | 450.7 | 1.0 | 111.0 | 112.0 | 10.0 | 101.0
CCN(CC(O)Cn1c2ccccc2c2ccccc21)S(=O)(=O)c1ccc(C)cc1 (stereo not drawn) | 122.0 | i | 5.0 | 317.2 | 3.7 | 125.0* | 108.0 | -2.0 | 101.0
O=C1CCS/C(=N\N=Cc2ccc(Cl)cc2Cl)N1 | / | / | / | / | 4.0 | / | / | / | /
Brc1cc2c(cc1C=NNc1nc(N3CCOCC3)nc(N3CCOCC3)n1)OCO2 | / | / | / | / | 5.7 | / | / | / | /
O=C(O)c1cccc(-n2cccc2/C=C2/NC(=O)N(c3ccc(Cl)cc3)C2=O)c1 | 63.0*[inhibitor] | / | -7.0 | / | 27.4* | 74.0*[inhibitor] | 76.0 | -30.0 | 86.0
CNCCCC12CCC(c3ccccc31)c1ccccc12 | 137.0*! | i | 7.0 | 637.8 | 0.4 | 111.0 | 106.0 | 1.0 | 94.0
Nc1ccc(NC(=O)NC2CCCCC2)cc1 | 94.0 | i | -6.0 | 274.2 | 4.8 | 99.0 | / | / | /
Cc1cccc(C(=O)Nc2sc3c(c2C(=O)O)CCC3)c1 | 84.0 | i | -14.0 | 34.5 | 7.2 | 75.0*[inhibitor] | 96.0 | -8.0 | 98.0
Cc1c(N2C(=O)c3ccc(Br)cc3C2=O)c(=O)n(-c2ccccc2)n1C | 3.0*[inhibitor] | i | -16.0 | 421.6 | 0.5 | 2.0*[inhibitor] | 97.0 | 5.0 | 100.0
SMILES | MEKK2 WT-MEK5 | Rce1 inhib | MEKK2 mut-MEK5 | T cell modulator | UCH37 inh | MEKK3 PB1 HTS | MEKK2wt confirm | MEKK2mut-MEK5 | MEKK3-MEK5 inh
Cc1cc(C=NNC(N)=S)c(O)c(C=NNC(N)=S)c1 | / | / | / | / | 5.8 | / | / | / | /
CCOc1cc(C2C(C#N)=C(N)Oc3n[nH]c(-c4ccccc4)c32)ccc1O (stereo not drawn) | 113.0 | i | 8.0 | 248.4 | 5.3 | 125.0* | 99.0 | -4.0 | 101.0
CC(/C=C/c1ccccc1)=N/NC(=O)c1nc2nc(C)cc(C)n2n1 | 117.0 | i | 1.0 | 641.5 | / | 130.0* | 97.0 | 0.0 | 100.0
COc1ccc(/C=C/CN2CCCC(CO)(Cc3cccc(Cl)c3)C2)cc1 (stereo not drawn) | 159.0* | i | 6.0 | 171.9 | 0.6 | 110.0 | 113.0 | 15.0 | 102.0
Cc1cccc(CC2S/C(=N/N=Cc3ccco3)NC2=O)c1 (stereo not drawn) | / | / | / | / | 5.3 | / | / | / | /
O=C(CCC(=O)CCN1CCCCC1)CCN1CCCCC1 | 175.0* | i | 32.0 | 119.0 | 1.0 | 102.0 | 136.0 | 14.0 | 97.0
O=C(NCC1CCCO1)c1ccc2c(=O)n(CC3CCCO3)c(=S)[nH]c2c1 (stereo not drawn) | 3.0*[inhibitor] | i | -18.0 | 420.8 | 4.7 | 2.0*[inhibitor] | 97.0 | -4.0 | 101.0
Fc1ccc(CSc2nnc3ccc(-c4ccncc4)nn23)cc1 | 115.0 | i | 190.0* | 471.5 | 2.2 | 127.0 | 97.0 | -2.0 | 101.0
